Source: PubChem
Compounds with a hit are over-represented: about 4% of the library has one in this group of screens.
S1P3 antag – blocks the human S1P3 receptor | Q99500 | CHO S1P3 NFAT-BLA reporter, FRET fluorescence, antagonist mode | inhibition, % at 4.98 µM | actives 0.27% (n = 170,000);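 active = inhibition above the plate cutoff, the mean inhibition of test wells on that plate plus 3 SD, cut at about 28% in these data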;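 also: cells challenged with S1P at its EC80 of 0.8 µM; blue over green emission ratio from cleaved BLA substrate after 4 h stimulation; 0% = S1P-stimulated wells and 100% = unstimulated DMSO-only wells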
Target sequence (Q99500 whole entry, looked up): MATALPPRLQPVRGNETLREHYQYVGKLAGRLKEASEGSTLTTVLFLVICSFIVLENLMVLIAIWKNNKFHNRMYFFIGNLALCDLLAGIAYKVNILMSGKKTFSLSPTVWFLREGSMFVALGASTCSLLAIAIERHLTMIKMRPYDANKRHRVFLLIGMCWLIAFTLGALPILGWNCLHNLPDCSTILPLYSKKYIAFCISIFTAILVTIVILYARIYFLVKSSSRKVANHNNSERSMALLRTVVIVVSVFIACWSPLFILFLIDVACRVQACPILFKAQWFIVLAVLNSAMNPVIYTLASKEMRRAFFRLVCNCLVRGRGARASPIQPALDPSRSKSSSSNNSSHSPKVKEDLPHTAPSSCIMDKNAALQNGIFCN
Hsp70 act – Hsp70 transcriptional activation, primary screen; activation, % at 10 µM; HeLa Hsp70 promoter luciferase reporter, luminescence; scaled: vehicle 0, proteasome-inhibitor control 100%; AID 1203; actives 0.04% (n = 200,000);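 active = activation above the mean across all tested compounds plus 3 SD, cutoff set per campaign, cut at about 5.5% in these data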;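 also: 100% = MG132 at 30 µM as the positive control and 0% = DMSO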
MDM2 E3 inh – blocks human Mdm2 ubiquitin ligase activity; cell-based MDM2 ubiquitination luciferase reporter, 2 h; 0 = plate control, 100 = twice control, blank-subtracted; signal enhancement, % at 5 µM; actives 0.11% (n = 210,000);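 active = signal enhancement of 30% or more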;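 also: luminescence tracks abundance of the self-degrading MDM2-luciferase fusion protein; higher signal means inhibition of MDM2 E3 ligase activity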
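test system = mammalian cells stably expressing self-ubiquitinating, self-degrading MDM2 E3–luciferase fusion | quantity = 2000 cells/well | incubation = cell settling 4 h, compound treatment 2 h, both 37 °C | signal = luminescence with SteadyLite reagent, 15 min at room temperature | evaluation = % enhancement relative to plate controls after blank subtraction | benchmarks = plate controls and plate blanks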
CHOP inhibitor – blocks CHOP induction under ER stress; CHO-K1 CHOP-promoter luciferase, tunicamycin-induced, 15-18 h; AID 2732; actives 3.8% (n = 220,000); inhibition, % at 10 µM;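 active = compounds that reduced the stress-induced luciferase reporter signal by more than about 70% of percent inhibition, limit read from the data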;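 also: 0% = tunicamycin plus vehicle and 100% = wells without tunicamycin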
CHOP inh conf – confirmation of CHOP induction inhibitors. shares compounds with CHOP inhibitor. actives 45% (n = 2,100). inhibition, % at 10 µM. CHO-CHOP promoter luciferase reporter, tunicamycin-induced, luminescence. AID 504437;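 active = mean of three repeat readings of reporter signal inhibition above a set limit, cut at about 70% in these data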;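 also: 0% = tunicamycin plus vehicle and 100% = wells lacking tunicamycin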
Active calls of the source: *; . = no result given.

SMILES | S1P3 antag | Hsp70 act | MDM2 E3 inh | CHOP inhibitor | CHOP inh conf
Cc1cc(NC(=O)C2CCCCC2)n(-c2nc3ccccc3[nH]2)n1 | . | 0 | -11 | 102* | 40
CC(C)(C)C1CCc2c(sc(NC(=O)CSc3ncn[nH]3)c2C#N)C1 (configuration not stated) | . | 0 | . | 63 | .
Cc1ccc(C(=O)CN2/C(=C(\O)c3ccccc3)C(=O)c3ccccc3S2(=O)=O)c(C)c1 | . | 0 | -10 | 106* | 28
CC(C)c1ccc(NC(=O)CSc2nc(-c3ccccc3F)nc3nc[nH]c23)cc1 | -4 | 0 | -9 | 100* | 94*
N#Cc1c(Cl)c(Cl)c2nnc(-c3ccc(Br)cc3)n2c1Cl | . | 0 | -14 | 104* | -7
CCOc1ccc2nc(-c3ccccc3)nc(SCC(=O)Nc3ncc(C)s3)c2c1 | . | 0 | -1 | 98* | -15
CC(=O)Nc1ccc(NC2=C(Cl)C(=O)c3ccccc3C2=O)cc1 | -17 | 0 | 2 | 104* | -125
Cc1ccc(-c2nnc(SCC(=O)Nc3ccc(S(=O)(=O)N4CCCCCC4)cc3)o2)cc1 | 0 | 0 | -21 | 101* | 36
N#CC(Cc1ccc(O)c(O)c1)C(=O)N1CCc2ccccc21 (configuration not stated) | . | . | . | -7 | .
COc1ccc2[nH]cc(CCNS(=O)(=O)Cc3ccccc3)c2c1 | -2 | 0 | 2 | 10 | .
O=C(/C=C/c1ccccc1)NC(NC(=S)Nc1ccc(Cl)cc1)C(Cl)(Cl)Cl (configuration not stated) | . | 0 | 6 | 109* | 60
Cc1ccc(-c2nc(-c3ccccn3)no2)cc1 | 12 | -1 | -5 | . | 124*
CC(C)Cn1c(=O)[nH]c(=O)c2c(C(F)(F)F)cc(-c3ccccc3)nc21 | 6 | . | . | 99* | 100*
COc1ccc([C@H]2Oc3cc(O)cc(O)c3C(=O)C2[C@@H]2C(=O)c3c(O)cc(O)cc3O[C@@H]2c2ccc(OC)cc2)cc1 (some centres not stated) | . | . | -10 | 105* | 111*
O=[N+]([O-])c1ccc(Sc2nc3ccccc3o2)c([N+](=O)[O-])c1 | . | 0 | 21 | 109* | 122*
O=C1NC(=O)/C(=C\c2ccccc2OCc2ccc([N+](=O)[O-])cc2)N1 | 5 | 0 | -14 | 57 | .
N#C/C(=C\c1ccc([N+](=O)[O-])o1)c1nc2ccccc2[nH]1 | -9 | 0 | -12 | 106* | 127*
COc1ccc(NC(=O)c2cc3n(n2)C(C(F)(F)F)CC(c2ccc4c(c2)OCO4)N3)cc1OC (configuration not stated) | -4 | 0 | -6 | 62 | .
CCN(C(=O)c1ccc(C)c(Br)c1)c1ccccc1 | 4 | 0 | -27 | 10 | .
Cc1ccc(OCCCCn2cnc3ccccc32)cc1 | -22 | 0 | -7 | 20 | .
COc1ccc(NC(=O)C2CC(=O)N=C(N)S2)cc1 (configuration not stated) | 1 | -1 | 3 | -18 | .
Cc1cc(C)c(NC(=O)CSc2nc3ccc(NC(=O)CSc4nnnn4-c4ccccc4)cc3s2)c(C)c1 | 14 | 0 | -8 | 98* | 38
COc1ccc(C=O)cc1COc1c(F)c(F)cc(F)c1F | . | 1 | -2 | 45 | .
CCOC(=O)c1ccc(N2C(=O)C=CC2=O)cc1 | . | 0 | -7 | 112* | -37
CCSc1nc2ccccc2n1CC(=O)O | -8 | 0 | -6 | 8 | .
SMILES | S1P3 antag | Hsp70 act | MDM2 E3 inh | CHOP inhibitor | CHOP inh conf
CCOC(=O)C1=C(C)NC(C)=C(C(=O)OCC)C1/C=C/c1ccccc1 | . | 0 | 2 | 99* | 92*
NS(=O)(=O)c1ccc(CCNC(=O)/C=C/c2ccccc2[N+](=O)[O-])cc1 | 10 | 0 | -7 | 17 | .
CCCCc1c(C)nn(-c2nnc3c4ccccc4n(CC)c3n2)c1C | 25 | 0 | 3 | 105* | 99*
CN(C)/C=C/C(=O)C(F)(F)F | -9 | 0 | -10 | 8 | .
OC(c1cccc(OCc2ccccc2)c1)c1nnc(-c2ccccc2)o1 (configuration not stated) | -6 | 0 | 12 | 111* | 106*
OC(CNCCc1ccc(C(F)(F)F)cc1)COc1cccc2ccccc12 (configuration not stated) | -21 | 0 | 0 | 108* | 134*
CC1(c2cc(C(F)(F)F)n3nc(C(=O)O)cc3n2)CC1 | . | 0 | -3 | 15 | .
O=C(Cn1cc(C(F)(F)F)ccc1=O)N1CCN(S(=O)(=O)c2ccc(Cl)cc2)CC1 | -11 | 0 | -21 | 40 | .
CC(C)Nc1ccc(C(CC(N)=O)NC(=O)Cc2ccc(Cl)cc2)cc1[N+](=O)[O-] (configuration not stated) | . | . | 13 | -19 | .
CC(C)c1ccc(-c2cc(C(=O)N3N=C(C(F)F)CC3(O)C(F)F)c3ccccc3n2)cc1 (configuration not stated) | . | 0 | -5 | 99* | 105*
